Measured values pooled from the literature.
ACVR2A: Activin receptor type-2A (ACVR2A, Homo sapiens, UniProt P27037)
SETD7: Histone-lysine N-methyltransferase SETD7 (SETD7, Homo sapiens, UniProt Q8WTS6)
PHIP BD2: PHIP, BD2 (Homo sapiens, UniProt Q8WWQ0)
CDKL3: Cyclin-dependent kinase-like 3 (CDKL3, Homo sapiens, UniProt Q8IVW4)
SLC10A2: Ileal sodium/bile acid cotransporter (SLC10A2, Homo sapiens, UniProt Q12908)
Methionyl-tRNA synthetase, putative: Methionyl-tRNA synthetase, putative (Trypanosoma brucei brucei, UniProt Q38C91)

Cn1c2c(c3ccc(Cl)c(Cl)c31)C(C#N)C1(CCNCC1)NC2=O (racemic) — ΔTm (ACVR2A; thermal stability, DSF; 10 µM): 0 °C
O=c1oc2c(O)c(O)cc3c(=O)oc4c(O)c(O)cc1c4c23 — inhibition (SETD7; cell-free assay; 10 µM): 20%
CC(=O)N[C@H]1CSSC[C@@H](C(=O)N[C@@H](Cc2c[nH]c3ccccc23)C(N)=O)NC(=O)[C@H](Cc2ccccc2)NC(=O)[C@H](CCCNC(=N)N)NC1=O — Emax (Melanocortin receptor 5 (MC5R, Homo sapiens, UniProt P33032); cAMP, agonist; HEK293; 3 min): 0%
Cc1cnc(Nc2ccc(OCCN3CCCC3)cc2)nc1Nc1cccc(S(=O)(=O)NC(C)(C)C)c1 — ΔTm (PHIP BD2; thermal stability, DSF; 10 µM): 0.6 °C
COc1cc(Cl)c(C(=O)N[C@@H](CN[C@H]2CC[C@@H](N)CC2)Cc2ccc(C#N)cc2)cc1-c1ccc(CN[C@H](C)c2ccc(C)cc2)o1 — remaining activity (CDKL3; enzyme activity, inhibitor; 1 µM): 95%
CCCCOc1cc(C(=O)NCCN(CC)CC)c2ccccc2n1 — inhibition (SLC10A2; transporter uptake, inhibitor, radiometric; 1 mM): 68.8%
N#Cc1ccc(/C=C/CN(CC[C@H](N)C(=O)O)C[C@H]2O[C@@H](n3cnc4c(N)ncnc43)[C@H](O)[C@@H]2O)cc1 — activity vs control (Histone-lysine N-methyltransferase SETD2 (SETD2, Homo sapiens, UniProt Q9BYW2); enzyme activity, inhibitor; 1 µM): 108%
Oc1ccc(-c2nc(-c3ccncc3)c(-c3ccc(F)cc3)[nH]2)cc1 — ΔTm (Bromodomain-containing protein 9 (BRD9, Homo sapiens, UniProt Q9H8M2); thermal stability, DSF; 10 µM): 0.31 °C
O=C(Cc1cc(Cl)cc(Cl)c1)N1CCCC(c2nc3cc(Cl)c(Cl)cc3[nH]2)C1 (centres unmarked) — ΔTm (Methionyl-tRNA synthetase, putative; thermal stability, DSF; 100 µM): 7 °C
Nc1ncnc2occ(-c3ccc(NC(=O)Nc4cc(C(F)(F)F)ccc4F)cc3)c12 — remaining signal (CDKL3; cell-free assay; 20 µM): 0.8%
O=C(Cc1cc(Cl)cc(Cl)c1)N1CCCC(c2nc3cc(Cl)c(F)cc3[nH]2)C1 (centres unmarked) — ΔTm (Methionyl-tRNA synthetase, putative; thermal stability, DSF; 100 µM): 7 °C
Cn1c2c(c3ccc(Cl)c(Cl)c31)C(C#N)C1(CCCC1)NC2=O (centres unmarked) — ΔTm (ACVR2A; thermal stability, DSF; 10 µM): 0 °C
Cc1ccc(C(=O)Nc2ccc(CN3CCN(C)CC3)c(C(F)(F)F)c2)cc1C#Cc1cnc2cccnn12 — remaining activity (Serine/threonine-protein kinase 35 (STK35, Homo sapiens, UniProt Q8TDR2); enzyme activity, inhibitor; 23.5 nM): 98%
COc1cc2ncnc(Nc3ccc(F)c(Cl)c3)c2cc1OCCCN1CCOCC1 — inhibition (SLC10A2; transporter uptake, inhibitor, radiometric; 1 mM): < 10%
Cc1cc2c(cc1N1C(=O)c3cccc4c(Cl)ccc(c34)C1=O)n(C)c(=O)n2C — ΔTm (PHIP (Homo sapiens, UniProt Q8WWQ0); thermal stability, DSF; 10 µM): -2.4 °C
Nc1nc(NC2CC2)c2ncn([C@H]3C=C[C@@H](CO)C3)c2n1 — inhibition (SLC10A2; transporter uptake, inhibitor, radiometric; 1 mM): 13.1%
O=c1c(-c2cc(O)c(O)c(O)c2)coc2cc(O)c(O)c(O)c12 — inhibition (SETD7; cell-free assay; 10 µM): 34%
CN1CCN(c2ccc([N+](=O)[O-])cc2NC(=O)c2ccccc2)CC1 — ΔTm (WD repeat-containing protein 5 (WDR5, Homo sapiens, UniProt P61964); thermal stability, DSF; 100 µM): 3.8 °C
C[S+]([O-])c1ccc(-c2nc(-c3ccncc3)c(-c3ccc(F)cc3)[nH]2)cc1 (centres unmarked) — ΔTm (PHIP BD2; thermal stability, DSF; 10 µM): 1.14 °C
Cc1cnc(NC2CCOCC2)nc1-n1cnc(C(=O)NC(CN)c2cc(F)cc(Cl)c2)c1 (centres unmarked) — remaining activity (Phosphatidylinositol 5-phosphate 4-kinase type-2 alpha (PIP4K2A, Homo sapiens, UniProt P48426); enzyme activity, inhibitor, radiometric; 1 µM): 102%
